The values that follow come from ChEMBL document CHEMBL1122187, “Synthesis and antiviral activity of certain carbamoylpyrrolopyrimidine and pyrazolopyrimidine nucleosides” (1982).

Each structure is given as a SMILES string.

What all share (format): functional, Chlorocebus sabaeus
Assay [1] has as its system Vero. The assay is described as follows: Percentage plaque reduction was determined against Sandfly fever (SF) virus in african green monkey kidney (vero,V) at a conc of 100-250 ug/mL.
Assay [2] concerns Vero. The assay is described as follows: Percentage plaque reduction was determined against Sandfly fever (SF) virus in african green monkey kidney (vero,V) at a conc of 25-100 ug/mL.
In assay [3] the test system is Vero. Kind of assay: Percentage plaque reduction was determined against rift valley fever(RVF) virus in african green monkey kidney (vero,V) at a conc of 25-100 ug/mL.
The subject of assay [4] is Vero. The assay is described as follows: Percentage plaque reduction was determined against venezuelan equine encephalitis (VEE) virus in african green monkey kidney (vero,V) at a conc of 250-500 ug/mL.
Assay [5] deals with Vero. Kind of assay: Percentage plaque reduction was determined against rift valley fever(RVF) virus in african green monkey kidney (vero,V) at a conc of <25 ug/mL.
The test system of assay [6] is Vero. Kind of assay: In vitro antiviral activity against parainfluenza type 3(para 3) virus was determined in african green monkey kidney (vero,V) expressed as virus rating. The gist of the method: (§1)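 Cell monolayers (18 h) infected with 320 TCID50 of virus. Compound was added within 15–30 min at half-log dilutions from 1000 to 1 μg/mL. After 72 h at 37 °C in 5% CO2, CPE was scored 0–4 by microscopy. VR = sum of (virus control − treated) scores, halved at partially toxic levels, divided by 10 × test cups per drug level.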

For assay [7], the system named is Vero. Kind of assay: Percentage plaque reduction was determined against rift valley fever(RVF) virus in african green monkey kidney (vero,V) at a conc of 250-500 ug/mL.
For assay [8], the system named is Vero. The assay is described as follows: Percentage plaque reduction was determined against venezuelan equine encephalitis (VEE) virus in african green monkey kidney (vero,V) at a conc of <25 ug/mL.
For assay [9], the system named is Vero. The assay is described as follows: Percentage plaque reduction was determined against rift valley fever(RVF) virus in african green monkey kidney (vero,V) at a conc of 100-250 ug/mL.
In assay [10] the test system is Vero. The assay is described as follows: Percentage plaque reduction was determined against yellow fever(YF) virus in african green monkey kidney (vero,V); 61-90.
The subject of assay [11] is Vero. Kind of assay: Percentage plaque reduction was determined against Sandfly fever (SF) virus in african green monkey kidney (vero,V) at a conc of 250-500 ug/mL.
For assay [12], the system named is Vero. Kind of assay: Percentage plaque reduction was determined against venezuelan equine encephalitis (VEE) virus in african green monkey kidney (vero,V) at a conc of 25-100 ug/mL.
Assay [13] has as its system Vero. The assay is described as follows: In vitro antiviral activity against herpes simplex type 1 (HSV-1) virus was determined in african green monkey kidney (vero,V) expressed as virus rating. In short, it runs like this:
as §1

For assay [14], the system named is Vero. The assay is described as follows: In vitro antiviral activity against vaccinia(VV) virus was determined in african green monkey kidney (vero,V) expressed as virus rating. The gist of the method:
as §1

Assay [15] deals with Vero. The assay is described as follows: Percentage plaque reduction was determined against Sandfly fever (SF) virus in african green monkey kidney (vero,V) at a conc of <25 ug/mL.
For assay [16], the system named is Vero. The assay is described as follows: Percentage plaque reduction was determined against venezuelan equine encephalitis (VEE) virus in african green monkey kidney (vero,V) at a conc of 100-250 ug/mL.
Assay [17] concerns Vero. The assay is described as follows: Percentage plaque reduction was determined against pichinde(PICH) virus in african green monkey kidney (vero,V). In short, it runs like this:
(§2)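 Infected Vero 24-well monolayers: virus adsorbed 1 h at 37 °C, then overlaid with agar holding dilutions of compound and incubated again at 37 °C with CO₂. Plaques were stained with crystal violet and counted. Inhibition was scored as % plaque reduction bands (10-30%, 31-60%, 61-90%), each tied to a drug concentration range.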

The subject of assay [18] is Vero. Kind of assay: In vitro antiviral activity against parainfluenza type 3(para 3) virus was determined in african green monkey kidney (vero,V) expressed as virus rating. Toxic level(32 ug/mL). The gist of the method: as §1
Assay [19] concerns Vero. The assay is described as follows: Percentage plaque reduction was determined against pichinde(PICH) virus in african green monkey kidney (vero,V).Toxic level(32 ug/mL); 61-90. The gist of the method:
as §2

Assay [20] relates to Vero. The assay is described as follows: Percentage plaque reduction was determined against venezuelan equine encephalitis (VEE) virus in african green monkey kidney (vero,V) at a conc of 100-250 ug/mL. Toxic level(32 ug/mL).
Assay [21] concerns Vero. The assay is described as follows: In vitro antiviral activity against herpes simplex type 1 (HSV-1) virus was determined in african green monkey kidney (vero,V) expressed as virus rating. Toxic level(32 ug/mL). The gist of the method: as §1
Assay [22] concerns Vero. Kind of assay: Percentage plaque reduction was determined against rift valley fever(RVF) virus in african green monkey kidney (vero,V) at a conc of 25-100 ug/mL. Toxic level(32 ug/mL); 61-90.
Assay [23] relates to Vero. Kind of assay: Percentage plaque reduction was determined against venezuelan equine encephalitis (VEE) virus in african green monkey kidney (vero,V) at a conc of 25-100 ug/mL. Toxic level(32 ug/mL).
Assay [24] relates to Vero. The assay is described as follows: Percentage plaque reduction was determined against Sandfly fever (SF) virus in african green monkey kidney (vero,V) at a conc of 250-500 ug/mL; 10-30.
For assay [25], the system named is Vero. Kind of assay: Percentage plaque reduction was determined against venezuelan equine encephalitis (VEE) virus in african green monkey kidney (vero,V) at a conc of 250-500 ug/mL. Toxic level(32 ug/mL).
Assay [26] relates to Vero. Kind of assay: Percentage plaque reduction was determined against yellow fever(YF) virus in african green monkey kidney (vero,V).Toxic level(32 ug/mL); 61-90.
Assay [27] deals with Vero. The assay is described as follows: Percentage plaque reduction was determined against venezuelan equine encephalitis (VEE) virus in african green monkey kidney (vero,V) at a conc of <25 ug/mL. Toxic level(32 ug/mL).

`CSc1ncnc2c([C@@H]3O[C@H](COC(C)=O)[C@@H](OC(C)=O)[C@H]3OC(C)=O)n[nH]c12`: the Plaque reduction in assay [1], in assay [2], in assay [3], in [4], in assay [5] and in [7] was 0% each time. Further, the Plaque reduction came to 0% in assay [8]; 0% in assay [9]; 61% in assay [10]; 0% in assay [11]; 0% in assay [12]; 0% in [15]. The Plaque reduction in [16] and in assay [17] was 0% each time. Besides, the results for the Virus rating in [6], in assay [13] and in assay [14] were 1, 0.6 and 1.2, respectively.
Consider `O=C1N=CN=C2C1C=CN2C1O[C@H](CO)[C@@H](O)[C@H]1O` (some centres not stated), for which the Virus rating in assay [18] and in assay [21] was 0 each time. The Plaque reduction is 61% in assay [19]; 0% in assay [20]; 61% in assay [22]; 0% in assay [23]; 10% in assay [24]; 0% in [25]. Besides, the values for the Plaque reduction in assay [26] and in [27] were 61% and 0%, respectively.
